Consider 7 compounds from ChEMBL document CHEMBL3352347, “ΔF508-CFTR correctors: synthesis and evaluation of thiazole-tethered imidazolones, oxazoles, oxadiazoles, and thiadiazoles” (Bioorg Med Chem Lett, 2014).

Chain of Cystic fibrosis transmembrane conductance regulator (Homo sapiens, UniProt P13569) (P13569 as listed by the source): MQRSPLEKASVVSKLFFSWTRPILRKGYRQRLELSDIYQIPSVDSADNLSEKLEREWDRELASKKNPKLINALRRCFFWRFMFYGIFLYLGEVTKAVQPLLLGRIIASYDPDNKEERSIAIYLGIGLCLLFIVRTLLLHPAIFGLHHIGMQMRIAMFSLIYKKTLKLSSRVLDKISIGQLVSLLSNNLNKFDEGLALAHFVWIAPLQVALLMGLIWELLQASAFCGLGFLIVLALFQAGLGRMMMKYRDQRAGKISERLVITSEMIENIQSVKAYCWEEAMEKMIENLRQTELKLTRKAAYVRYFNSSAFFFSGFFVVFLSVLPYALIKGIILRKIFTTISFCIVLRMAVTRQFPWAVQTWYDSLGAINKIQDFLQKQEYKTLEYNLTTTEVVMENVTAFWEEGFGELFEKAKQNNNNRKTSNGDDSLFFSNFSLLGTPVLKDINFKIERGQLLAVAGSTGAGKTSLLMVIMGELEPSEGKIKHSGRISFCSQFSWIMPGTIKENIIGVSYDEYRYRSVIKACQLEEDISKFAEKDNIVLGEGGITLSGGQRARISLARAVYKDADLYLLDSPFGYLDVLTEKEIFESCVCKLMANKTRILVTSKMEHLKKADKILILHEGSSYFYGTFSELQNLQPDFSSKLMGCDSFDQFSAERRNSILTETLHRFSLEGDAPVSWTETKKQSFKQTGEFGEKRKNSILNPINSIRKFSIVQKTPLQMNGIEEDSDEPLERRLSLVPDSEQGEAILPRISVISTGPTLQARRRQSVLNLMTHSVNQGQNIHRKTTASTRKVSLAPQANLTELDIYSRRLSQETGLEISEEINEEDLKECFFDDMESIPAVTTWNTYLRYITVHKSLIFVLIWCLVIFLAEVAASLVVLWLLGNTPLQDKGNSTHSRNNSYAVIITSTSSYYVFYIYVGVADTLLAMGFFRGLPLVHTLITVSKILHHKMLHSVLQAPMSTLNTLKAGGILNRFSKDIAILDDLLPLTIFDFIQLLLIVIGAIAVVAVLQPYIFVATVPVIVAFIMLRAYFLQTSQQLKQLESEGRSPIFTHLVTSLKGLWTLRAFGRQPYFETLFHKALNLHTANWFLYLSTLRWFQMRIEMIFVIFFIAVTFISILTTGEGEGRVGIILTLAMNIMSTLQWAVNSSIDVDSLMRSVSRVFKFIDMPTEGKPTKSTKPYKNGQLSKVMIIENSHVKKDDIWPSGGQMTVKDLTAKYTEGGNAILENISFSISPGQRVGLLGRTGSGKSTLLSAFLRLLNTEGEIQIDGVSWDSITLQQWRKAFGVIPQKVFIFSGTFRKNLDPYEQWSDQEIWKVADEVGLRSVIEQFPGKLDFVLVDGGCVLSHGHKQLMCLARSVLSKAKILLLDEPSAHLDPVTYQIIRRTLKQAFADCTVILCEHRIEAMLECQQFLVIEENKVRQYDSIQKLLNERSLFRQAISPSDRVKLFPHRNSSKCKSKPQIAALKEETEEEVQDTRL

One test addresses Cystic fibrosis transmembrane conductance regulator (Homo sapiens, UniProt P13569). In words: (§1) Activity of human CFTR F508 deletion mutant expressed in FRT cells assessed as potentiation of genistein-induced iodine ion influx after 24 hrs by YFP-H148Q/I152L fluorescent quenching assay. The following applies: frt. In kind it is cell-based. Put shortly:
(§2)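 FRT cells co-expressing human ΔF508-CFTR and the iodide-sensitive YFP-H148Q/I152L sensor were incubated 24 h with each compound. Iodide influx, used as a chloride surrogate, was then read from the kinetics of YFP quenching after iodide addition, with cells stimulated by a cAMP agonist plus genistein. Corrector activity was derived from influx versus concentration data.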
As usually defined, the EC50 is the midpoint of the concentration-response curve. As to `COc1ccc(Cl)cc1-n1cc(-c2sc(NC(=O)C(C)(C)C)nc2C)[nH]c1=O`, the EC50 entry was “Not Active”.
The same measure, in the same setting: the entry for `COc1ccc(Cl)cc1Nc1nnc(-c2csc(NC(=O)C(C)(C)C)n2)s1` is “Not Active”; for `COc1ccc(Cl)cc1Nc1nc(C)c(-c2csc(NC(=O)C(C)(C)C)n2)s1` it is “Not Active”.

The target in the next test is Cystic fibrosis transmembrane conductance regulator (Homo sapiens, UniProt P13569, F508DEL). The description is as §1. In kind it is cell-based.
Chain of Cystic fibrosis transmembrane conductance regulator (Homo sapiens, UniProt P13569, F508DEL) (P13569 as listed by the source): as above
Conditions: not given; call rule not given here
The procedure, abridged:
as §2
As for `COc1ccc(Cl)cc1Nc1nc(-c2sc(NC(=O)C(C)(C)C)nc2C)cs1`, the EC50 came to 870 nM.
The same measure, in the same setting: the same measure for `COc1ccc(Cl)cc1Nc1ncc(-c2sc(NC(=O)C(C)(C)C)nc2C)o1`: 740 nM; for `COc1ccc(Cl)cc1Nc1nnc(-c2csc(NC(=O)C(C)(C)C)n2)o1`: 660 nM; for `COc1ccc(Cl)cc1Nc1nc(-c2nnc(NC(=O)C(C)(C)C)o2)cs1`: 590 nM.
